Active and inactive are the calls of the source. The rule behind the calls is not given here.
Columns and labels:
[1] = Half life in human liver microsomes at 1 uM preincubated for 5 mins followed by NADPH addition and measured by LC/MS/MS analysis; format: ADME, microsome; settings: microsomes, 1 µM
[2] = Drug uptake in BALB/c mouse blood at 25 mg/kg, po via gavage measured after 4 hrs post dose by […]; format: ADME, organism-based; settings: read-out: Drug uptake
Procedure, shortened: (§1)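 BALB/c mice get a single oral gavage dose of 25 mg/kg; tissues are collected 4 h post-dose. About 100 mg tissue is diluted 5-fold in PBS and homogenized. Homogenate is extracted as for plasma (ketoconazole internal standard, acetonitrile extraction) and quantified by HPLC-UV at 291 nm, 0.1 μM detection limit, n=2.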

[3] = Drug uptake in BALB/c mouse heart at 25 mg/kg, po via gavage measured after 2 hrs post dose by LC-MS analysis; format: ADME, organism-based; settings: in vivo
[4] = Lipophilicity, log P of the compound; format: physicochemical; settings: octanol/water
[5] = Drug uptake in BALB/c mouse liver at 25 mg/kg, po via gavage measured after 4 hrs post dose by […]; format: ADME, organism-based; settings: read-out: Drug uptake; procedure, shortened: as §1
[6] = molecular target: Lanosterol 14-alpha-demethylase (Trypanosoma brucei brucei (strain 927/4 GUTat10.1)) (UniProt Q385E8); assay: Inhibition of Trypanosoma brucei […] CYP51 expressed in Escherichia coli using [3-3H]-obtusifoliol as substrate after 60 mins by LC-MS analysis
Chain of Lanosterol 14-alpha-demethylase (Trypanosoma brucei brucei (strain 927/4 GUTat10.1)) (Q385E8 1-481): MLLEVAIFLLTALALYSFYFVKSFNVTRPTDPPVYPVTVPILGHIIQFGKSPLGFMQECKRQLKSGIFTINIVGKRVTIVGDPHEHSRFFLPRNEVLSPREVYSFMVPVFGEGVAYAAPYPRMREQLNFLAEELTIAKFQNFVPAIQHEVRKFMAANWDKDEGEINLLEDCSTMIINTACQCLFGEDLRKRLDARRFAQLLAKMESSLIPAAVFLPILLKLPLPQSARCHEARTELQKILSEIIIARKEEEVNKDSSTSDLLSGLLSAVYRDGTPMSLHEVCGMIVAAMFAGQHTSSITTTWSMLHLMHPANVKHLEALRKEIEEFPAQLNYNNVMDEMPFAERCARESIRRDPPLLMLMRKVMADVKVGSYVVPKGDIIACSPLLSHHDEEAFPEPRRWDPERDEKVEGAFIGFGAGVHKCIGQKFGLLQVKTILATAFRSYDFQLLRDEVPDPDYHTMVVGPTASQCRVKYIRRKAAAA
Procedure, shortened: (§2)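 Reconstituted reaction: 1 μM purified CYP51, 2 μM T. brucei NADPH-P450 reductase, 100 μM dilauroylphosphatidylcholine, isocitrate dehydrogenase/isocitrate regeneration, 50 mM K phosphate pH 7.2, 10% glycerol. [3-3H]sterol substrate at 50 μM final (eburicol for T. cruzi; obtusifoliol for T. brucei and L. infantum) with inhibitor at 1.1 μM final. Preincubate 60 s at 37 °C, start with 100 μM NADPH, run 60 min, EtOAc extraction. Gives % inhibition of 14α-demethylation, triplicate, mean ± SD.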

[7] = Drug uptake in BALB/c mouse spleen at 25 mg/kg, po via gavage measured after 4 hrs post dose by […]; format: ADME, organism-based; settings: read-out: Drug uptake; procedure, shortened: as §1
[8] = Drug uptake in BALB/c mouse blood at 25 mg/kg, po via gavage measured after 2 hrs post dose by LC-MS analysis; format: ADME, organism-based; settings: in vivo
[9] = Intrinsic clearance in Sprague-Dawley rat liver microsomes at 1 uM preincubated for 5 mins followed by NADPH addition and measured after 45 mins by LC/MS/MS analysis; format: ADME, microsome; settings: read-out: CLH
[10] = Drug uptake in BALB/c mouse spleen at 25 mg/kg, po via gavage measured after 2 hrs post dose by LC-MS analysis; format: ADME, organism-based; settings: in vivo
[11] = Hepatic clearance in CD1 mouse liver microsomes at 1 uM preincubated for 5 mins followed by NADPH addition and measured after 45 mins by LC/MS/MS analysis; format: ADME, microsome
[12] = Hepatic clearance in human liver microsomes at 1 uM preincubated for 5 mins followed by NADPH addition and measured after 45 mins by LC/MS/MS analysis; format: ADME, microsome
[13] = Half life in CD1 mouse liver microsomes at 1 uM preincubated for 5 mins followed by NADPH addition and measured by LC/MS/MS analysis; format: ADME, microsome; settings: mouse, microsomes, 1 µM
[14] = Drug uptake in BALB/c mouse brain at 25 mg/kg, po via gavage measured after 4 hrs post dose by LC-MS analysis; settings: in vivo
[15] = molecular target: Sterol 14-alpha demethylase (Trypanosoma cruzi (strain CL Brener)) (UniProt Q7Z1V1); assay: Inhibition of Trypanosoma cruzi Y CYP51 expressed in Escherichia coli using [3-3H]-eburicol as substrate after 60 mins by LC-MS analysis; procedure, shortened: as §2
Chain of Sterol 14-alpha demethylase (Trypanosoma cruzi (strain CL Brener)) (Q7Z1V1 whole entry, looked up): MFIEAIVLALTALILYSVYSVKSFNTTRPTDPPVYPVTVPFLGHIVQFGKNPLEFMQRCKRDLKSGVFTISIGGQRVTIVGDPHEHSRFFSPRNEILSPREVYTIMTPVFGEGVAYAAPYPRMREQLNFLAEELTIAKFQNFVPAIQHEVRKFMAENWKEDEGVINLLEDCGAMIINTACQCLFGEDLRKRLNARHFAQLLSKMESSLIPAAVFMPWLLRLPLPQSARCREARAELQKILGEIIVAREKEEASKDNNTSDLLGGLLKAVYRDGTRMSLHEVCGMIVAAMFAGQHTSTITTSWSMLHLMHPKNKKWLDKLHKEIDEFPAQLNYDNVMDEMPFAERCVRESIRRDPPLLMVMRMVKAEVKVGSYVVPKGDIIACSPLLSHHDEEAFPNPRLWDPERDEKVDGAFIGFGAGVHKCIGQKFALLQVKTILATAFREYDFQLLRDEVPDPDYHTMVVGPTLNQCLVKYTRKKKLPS

[16] = Drug uptake in BALB/c mouse lungs at 25 mg/kg, po via gavage measured after 2 hrs post dose by LC-MS analysis; format: ADME, organism-based, Lung; settings: in vivo
[17] = Drug uptake in BALB/c mouse intestine at 25 mg/kg, po via gavage measured after 2 hrs post dose by LC-MS analysis; format: ADME, organism-based; settings: read-out: Drug uptake
[18] = Drug uptake in BALB/c mouse lungs at 25 mg/kg, po via gavage measured after 4 hrs post dose by […]; format: ADME, organism-based, Lung; settings: read-out: Drug uptake; procedure, shortened: as §1
[19] = Maximum plasma concentration in BALB/c mouse at 25 mg/kg, po via gavage by […]; format: ADME, organism-based; set-up: dose 25 mg/kg, route oral
Procedure, shortened: (§3)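 Single oral gavage dose of 25 mg/kg in BALB/c mice; blood sampled at 1, 2, 4, 6, 10, 16, 24 h. Plasma is diluted in PBS with ketoconazole internal standard, extracted with 80% acetonitrile, dried and redissolved. Analysed by reversed-phase HPLC with UV at 291/250 nm, 0.1 μM detection limit. Lifetime is time until undetectable.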

[20] = Hepatic clearance in Sprague-Dawley rat liver microsomes at 1 uM preincubated for 5 mins followed by NADPH addition and measured after 45 mins by LC/MS/MS analysis; format: ADME, microsome
Procedure, shortened: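 Pooled liver microsomes at 0.5 mg/mL: human (mixed gender), male Sprague-Dawley rat, or male CD-1 mouse, with test compound at 1 μM, triplicate. In vitro t1/2 is scaled to CLint (45 mg microsomes/g liver; 45 g liver/kg scaling factor). CLhep uses well-stirred model with hepatic blood flow 21 (human), 70 (rat), 90 (mouse) mL/min/kg.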

[21] = Drug uptake in BALB/c mouse heart at 25 mg/kg, po via gavage measured after 4 hrs post dose by […]; format: ADME, organism-based; settings: read-out: Drug uptake; procedure, shortened: as §1
[22] = Intrinsic clearance in human liver microsomes at 1 uM preincubated for 5 mins followed by NADPH addition and measured after 45 mins by LC/MS/MS analysis; format: ADME, microsome; settings: read-out: CLH
[23] = Half life in Sprague-Dawley rat liver microsomes at 1 uM preincubated for 5 mins followed by NADPH addition and measured by LC/MS/MS analysis; format: ADME, microsome; settings: microsomes, 1 µM
[24] = Drug uptake in BALB/c mouse brain at 25 mg/kg, po via gavage measured after 4 hrs post dose by […]; format: ADME, organism-based; settings: read-out: Drug uptake; procedure, shortened: as §1
[25] = Intrinsic clearance in CD1 mouse liver microsomes at 1 uM preincubated for 5 mins followed by NADPH addition and measured after 45 mins by LC/MS/MS analysis; format: ADME, microsome; settings: read-out: CLH
[26] = molecular target: Putative lanosterol 14-alpha-demethylase (Leishmania infantum) (UniProt A2TEF2); assay: Inhibition of Leishmania infantum CYP51 expressed in Escherichia coli using [3-3H]-obtusifoliol as substrate after 60 mins by LC-MS analysis; procedure, shortened: as §2
Chain of Putative lanosterol 14-alpha-demethylase (Leishmania infantum) (A2TEF2 1-480): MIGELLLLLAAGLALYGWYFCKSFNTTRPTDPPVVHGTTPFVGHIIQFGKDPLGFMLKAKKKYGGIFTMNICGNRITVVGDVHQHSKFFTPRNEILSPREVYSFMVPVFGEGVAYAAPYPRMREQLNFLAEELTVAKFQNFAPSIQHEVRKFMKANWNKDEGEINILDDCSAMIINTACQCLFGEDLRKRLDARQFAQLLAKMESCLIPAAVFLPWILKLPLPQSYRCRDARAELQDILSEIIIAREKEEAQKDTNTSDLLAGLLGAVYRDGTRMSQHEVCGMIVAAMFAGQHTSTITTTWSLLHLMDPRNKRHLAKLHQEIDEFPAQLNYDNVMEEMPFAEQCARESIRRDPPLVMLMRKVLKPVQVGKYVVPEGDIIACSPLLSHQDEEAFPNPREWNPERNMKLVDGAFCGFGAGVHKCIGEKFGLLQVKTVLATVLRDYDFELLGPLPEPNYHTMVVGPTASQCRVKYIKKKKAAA

[27] = Drug uptake in BALB/c mouse liver at 25 mg/kg, po via gavage measured after 2 hrs post dose by LC-MS analysis; format: ADME, organism-based; settings: in vivo
[28] = Plasma concentration in BALB/c mouse assessed as time until the compound becomes undetectable at 25 mg/kg, po via gavage […]; format: ADME, organism-based; settings: in vivo; procedure, shortened: as §3
[29] = Cmax in BALB/c mouse at 25 mg/kg, po via gavage measured after 2 hrs post dose by […]; format: ADME, organism-based; set-up: dose 25 mg/kg, route oral; settings: in vivo; procedure, shortened: as §3

SMILES: CS(=O)(=O)c1ccc(-c2ccc([C@H](Cn3ccnc3)NC(=O)c3ccc(-c4nnc(-c5ccccc5)o4)cc3)c(Cl)c2)cc1
- t1/2 [1]: 108 min
- concentration at 4 h [2]: < 0.1 µM
- Drug uptake [3]: Not Active
- logP [4]: 4.39
- concentration at 4 h [5]: < 0.1 µM
- inhibition [6]: inactive
- concentration at 4 h [7]: < 0.1 µM
- Drug uptake [8]: Not Active
- CLint scaled at 1 µM [9]: 58.1 mL/min/kg
- Drug uptake [10]: Not Active
- CLhep predicted at 1 µM [11]: 52.6 mL/min/kg
- CLhep predicted at 1 µM [12]: 7.46 mL/min/kg
- t1/2 [13]: 43 min
- Drug uptake [14]: Not Active
- inhibition [15]: inactive
- Drug uptake [16]: Not Active
- concentration at 2 h [17]: 130 µM
- concentration at 4 h [18]: < 0.1 µM
- Cmax [19]: < 0.1 µM
- CLhep predicted at 1 µM [20]: 31.7 mL/min/kg
- concentration at 4 h [21]: < 0.1 µM
- CLint scaled at 1 µM [22]: 11.6 mL/min/kg
- t1/2 [23]: 48 min
- concentration at 4 h [24]: < 0.1 µM
- CLint scaled at 1 µM [25]: 127 mL/min/kg
- inhibition [26]: inactive
- Drug uptake [27]: Not Active

SMILES: O=C(N[C@@H](Cn1ccnc1)c1ccc(-c2ccccc2)cc1Cl)c1ccc(-c2nnc(-c3ccccc3)o2)cc1
- t1/2 [1]: 60 min
- concentration at 4 h [2]: 9 µM
- Time [28]: < 10 h
- logP [4]: 5.68
- concentration at 4 h [5]: 21 µM
- concentration at 4 h [7]: 5 µM
- CLint scaled at 1 µM [9]: 142 mL/min/kg
- CLhep predicted at 1 µM [11]: 24.8 mL/min/kg
- CLhep predicted at 1 µM [12]: 10.5 mL/min/kg
- t1/2 [13]: 160 min
- concentration at 4 h [18]: 8 µM
- Cmax [29]: 28 µM
- Cmax [19]: 28 µM
- CLhep predicted at 1 µM [20]: 46.9 mL/min/kg
- concentration at 4 h [21]: 5 µM
- CLint scaled at 1 µM [22]: 20.9 mL/min/kg
- t1/2 [23]: 20 min
- concentration at 4 h [24]: 0.1 µM
- CLint scaled at 1 µM [25]: 34.2 mL/min/kg
